Our source for the EC50 and Activity values is ChEMBL document CHEMBL1132528, “A novel molecular design of thrombin receptor antagonist” (Bioorg Med Chem Lett, 1999).

The species entered for experiment [1] is Homo sapiens. Nature of the experiment: Platelet aggregation activity of the compound; IA means inactive. It is filed as functional, organism-based. Summed up: (§1)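 Human platelet-rich plasma from healthy donors who had taken no medication for the previous two weeks. Synthetic peptides were added directly and scored for their ability to induce platelet aggregation.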

For experiment [2], the target named is T1, Proteinase-activated receptor 1 (Homo sapiens) (UniProt P25116).
T1 sequence (whole entry): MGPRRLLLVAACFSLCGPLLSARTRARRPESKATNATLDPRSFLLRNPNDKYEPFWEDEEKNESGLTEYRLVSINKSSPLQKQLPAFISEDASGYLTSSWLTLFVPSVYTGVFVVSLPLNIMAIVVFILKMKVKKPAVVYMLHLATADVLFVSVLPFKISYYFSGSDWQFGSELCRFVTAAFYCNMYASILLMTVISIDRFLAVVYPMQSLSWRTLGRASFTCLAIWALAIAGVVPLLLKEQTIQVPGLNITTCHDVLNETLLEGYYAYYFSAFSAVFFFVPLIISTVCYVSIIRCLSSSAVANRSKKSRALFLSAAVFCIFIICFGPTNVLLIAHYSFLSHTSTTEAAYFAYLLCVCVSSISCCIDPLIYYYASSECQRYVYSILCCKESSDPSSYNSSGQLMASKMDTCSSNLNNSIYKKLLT
Nature of the experiment: Thrombin receptor antagonistic activity was evaluated by the inhibition of platelet aggregation induced by the agonist SFLLRNP; IA means inactive. It is filed as functional. Summed up:
(§2)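 Human platelet-rich plasma from drug-free healthy donors. Test peptide (e.g. 100 μM) was incubated in the plasma for 3 min, then SFLLRNP agonist was added to induce aggregation. Inhibition of aggregation was measured; IC50 came from dose-dependent inhibition.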

For experiment [3], the species on record is Homo sapiens. Nature of the experiment: Platelet aggregation activity of the compound. It is filed as functional, organism-based. Summed up:
as §1

Experiment [4] has as its target T1, Proteinase-activated receptor 1 (Homo sapiens). Nature of the experiment: Thrombin receptor antagonistic activity was evaluated by the inhibition of platelet aggregation induced by the agonist SFLLRNP. It is filed as functional. Further details: scale not given: the % may be the effect or the level left. Put shortly:
as §2

Active and inactive are the calls of the source. The calls are words filed in the database; no cut-off is given here. Peptide text beside a SMILES is read from it.

One may read the EC50 as the concentration needed to bring the measured effect to its halfway point. In the case of `CC(C)C[C@H](NC(=O)[C@H](CC(C)C)NC(=O)[C@H](CC(=O)O)NC(=O)[C@@H](N)CO)C(=O)N[C@@H](CCCN=C(N)N)C(=O)N[C@@H](CC(N)=O)C(=O)N1CCC[C@H]1C(=O)O` (H-SDLLRNP-OH), the EC50 entry in experiment [1] is listed as “Not Active”. For the same compound, the result in experiment [2] was inactive.
`CC(C)C[C@H](NC(=O)[C@H](CC(C)C)NC(=O)[C@H](Cc1ccccc1)NC(=O)[C@@H](N)CO)C(=O)N[C@@H](CCCN=C(N)N)C(=O)N[C@@H](CC(N)=O)C(=O)N1CCC[C@H]1C(=O)O` (H-SFLLRNP-OH) displayed an EC50 in experiment [3] of 4.27 µM. In addition, the result in experiment [2] was inactive.
As to `CC(C)C[C@H](NC(=O)[C@H](CC(C)C)NC(=O)[C@H](Cc1ccccc1)NC(=O)[C@@H](N)CO)C(=O)N[C@@H](CC(=O)O)C(=O)N[C@@H](CC(N)=O)C(=O)N1CCC[C@H]1C(=O)O` (H-SFLLDNP-OH), the half-maximal effective concentration (EC50) entry in experiment [1] is “Not Active”. The result in experiment [2] was inactive.
Compound `CC(C)C[C@H](NC(=O)[C@H](CC(C)C)NC(=O)[C@H](Cc1ccccc1)NC(=O)[C@@H](N)CO)C(=O)N[C@@H](CCCN=C(N)N)C(=O)N[C@@H](CC(N)=O)C(=O)N[C@@H](CC(=O)O)C(=O)O` (H-SFLLRND-OH) registered a concentration giving a half-maximal response (EC50) in experiment [3] of 4.27 µM. In addition, in experiment [2], the outcome was inactive.
As for `CC(C)C[C@H](NC(=O)[C@H](CC(C)C)NC(=O)[C@H](Cc1ccccc1)NC(=O)[C@@H](N)CC(=O)O)C(=O)N[C@@H](CCCN=C(N)N)C(=O)N[C@@H](CC(N)=O)C(=O)N1CCC[C@H]1C(=O)O` (H-DFLLRNP-OH), the EC50 entry in experiment [1] was “Not Active”. Besides, the outcome in experiment [2] was inactive.
On the same counts, the results for `CC(C)C[C@H](NC(=O)[C@H](Cc1ccccc1)NC(=O)[C@@H](N)CO)C(=O)N[C@@H](CC(=O)O)C(=O)N[C@@H](CCCN=C(N)N)C(=O)N[C@@H](CC(N)=O)C(=O)N1CCC[C@H]1C(=O)O` (H-SFLDRNP-OH) are “Not Active” and “inactive”.
`CC(C)C[C@H](NC(=O)[C@H](CC(C)C)NC(=O)[C@H](Cc1ccccc1)NC(=O)[C@@H](N)CO)C(=O)N[C@@H](CCCN=C(N)N)C(=O)N[C@@H](CC(=O)O)C(=O)N1CCC[C@H]1C(=O)O` (H-SFLLRDP-OH): it took 4.36 µM to reach a half-maximal effect in experiment [3] (EC50). The outcome in experiment [2] was inactive.
Regarding `CC(C)C[C@H](NC(=O)[C@H](CC(=O)O)NC(=O)[C@H](Cc1ccccc1)NC(=O)[C@@H](N)CO)C(=O)N[C@@H](CCCN=C(N)N)C(=O)N[C@@H](CC(N)=O)C(=O)N1CCC[C@H]1C(=O)O` (H-SFDLRNP-OH), in experiment [1], the concentration for a half-maximal effect (EC50) entry is listed as “Not Active”. The Activity in experiment [4] is 19%.
